System: Fibroblast
Assay: Multiplex assay against human fibroblast
Format: toxicity, cell-based
Method in brief: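 Hoechst33342, BioTracker Green Microtubule Cytoskeleton Dye, MitoTracker Red and Annexin V Alexa Fluor 680 were added to live cells at seeding, and imaging on a CQ1 microscope at 37°C and 5% CO2 followed compound addition. Gating by CellPathfinder machine learning separated cells into Hoechst high-intensity objects or normal cells, then normal cells into healthy, pyknosed or fragmented nuclei, then pyknosed cells into mitotic or apoptotic. Per cents of healthy-nucleus cells are reported for the tubulin, mitochondrial-mass and membrane-permeability phenotypes.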

[1] = 12 h, 1 µM, compound concentration 1 uM, replicate 1
[2] = 12 h, 1 µM, compound concentration 1 uM, replicate 2
[3] = 12 h, 10 µM, compound concentration 10 uM, replicate 1
[4] = 12 h, 10 µM, compound concentration 10 uM, replicate 2
[5] = 24 h, 1 µM, compound concentration 1 uM, replicate 1
[6] = 24 h, 1 µM, compound concentration 1 uM, replicate 2
[7] = 24 h, 10 µM, compound concentration 10 uM, replicate 1
[8] = 24 h, 10 µM, compound concentration 10 uM, replicate 2

Compound: COC(=N)c1nc2ccc3ncnc(Nc4ccc(OC)cc4F)c3c2s1
- Population Apoptotic (%) [1]: 55%
- Population Fragmented Nuclei (%) [1]: 30%
- Population Healthy Nuclei (%) [1]: 60%
- Population Hoechst High Intensity Objects (%) [1]: 17%
- Population Membrane Permeable-Phenotype (%) [1]: 3%
- Population Mitochondria Different-Phenotype (%) [1]: 3%
- Population Mitotic Cells (%) [1]: 44%
- Population Normal (%) [1]: 82%
- Population Pyknosed Nuclei (%) [1]: 9%
- Population Tubulin-Different-Phenotype (%) [1]: 1%
- Total Cell Count [1]: 119
- Population Apoptotic (%) [2]: 28%
- Population Fragmented Nuclei (%) [2]: 50%
- Population Healthy Nuclei (%) [2]: 34%
- Population Hoechst High Intensity Objects (%) [2]: 33%
- Population Membrane Permeable-Phenotype (%) [2]: 6%
- Population Mitochondria Different-Phenotype (%) [2]: 6%
- Population Mitotic Cells (%) [2]: 71%
- Population Normal (%) [2]: 66%
- Population Pyknosed Nuclei (%) [2]: 15%
- Population Tubulin-Different-Phenotype (%) [2]: 6%
- Total Cell Count [2]: 69
- Population Apoptotic (%) [3]: 76%
- Population Fragmented Nuclei (%) [3]: 20%
- Population Healthy Nuclei (%) [3]: 60%
- Population Hoechst High Intensity Objects (%) [3]: 11%
- Population Membrane Permeable-Phenotype (%) [3]: 7%
- Population Mitochondria Different-Phenotype (%) [3]: 0%
- Population Mitotic Cells (%) [3]: 23%
- Population Normal (%) [3]: 88%
- Population Pyknosed Nuclei (%) [3]: 18%
- Population Tubulin-Different-Phenotype (%) [3]: 1%
- Total Cell Count [3]: 238
- Population Apoptotic (%) [4]: 100%
- Population Fragmented Nuclei (%) [4]: 57%
- Population Healthy Nuclei (%) [4]: 35%
- Population Hoechst High Intensity Objects (%) [4]: 30%
- Population Membrane Permeable-Phenotype (%) [4]: 5%
- Population Mitochondria Different-Phenotype (%) [4]: 5%
- Population Mitotic Cells (%) [4]: 0%
- Population Normal (%) [4]: 69%
- Population Pyknosed Nuclei (%) [4]: 7%
- Population Tubulin-Different-Phenotype (%) [4]: 5%
- Total Cell Count [4]: 82
- Population Apoptotic (%) [5]: 77%
- Population Fragmented Nuclei (%) [5]: 41%
- Population Healthy Nuclei (%) [5]: 50%
- Population Hoechst High Intensity Objects (%) [5]: 19%
- Population Membrane Permeable-Phenotype (%) [5]: 8%
- Population Mitochondria Different-Phenotype (%) [5]: 6%
- Population Mitotic Cells (%) [5]: 22%
- Population Normal (%) [5]: 80%
- Population Pyknosed Nuclei (%) [5]: 7%
- Population Tubulin-Different-Phenotype (%) [5]: 1%
- Total Cell Count [5]: 146
- Population Apoptotic (%) [6]: 42%
- Population Fragmented Nuclei (%) [6]: 44%
- Population Healthy Nuclei (%) [6]: 36%
- Population Hoechst High Intensity Objects (%) [6]: 30%
- Population Membrane Permeable-Phenotype (%) [6]: 7%
- Population Mitochondria Different-Phenotype (%) [6]: 7%
- Population Mitotic Cells (%) [6]: 57%
- Population Normal (%) [6]: 69%
- Population Pyknosed Nuclei (%) [6]: 18%
- Population Tubulin-Different-Phenotype (%) [6]: 14%
- Total Cell Count [6]: 55
- Population Apoptotic (%) [7]: 65%
- Population Fragmented Nuclei (%) [7]: 20%
- Population Healthy Nuclei (%) [7]: 62%
- Population Hoechst High Intensity Objects (%) [7]: 13%
- Population Membrane Permeable-Phenotype (%) [7]: 5%
- Population Mitochondria Different-Phenotype (%) [7]: 2%
- Population Mitotic Cells (%) [7]: 34%
- Population Normal (%) [7]: 86%
- Population Pyknosed Nuclei (%) [7]: 17%
- Population Tubulin-Different-Phenotype (%) [7]: 1%
- Total Cell Count [7]: 246
- Population Apoptotic (%) [8]: 50%
- Population Fragmented Nuclei (%) [8]: 54%
- Population Healthy Nuclei (%) [8]: 37%
- Population Hoechst High Intensity Objects (%) [8]: 30%
- Population Membrane Permeable-Phenotype (%) [8]: 10%
- Population Mitochondria Different-Phenotype (%) [8]: 5%
- Population Mitotic Cells (%) [8]: 50%
- Population Normal (%) [8]: 69%
- Population Pyknosed Nuclei (%) [8]: 7%
- Population Tubulin-Different-Phenotype (%) [8]: 10%
- Total Cell Count [8]: 73

Source: ChEMBL document CHEMBL4689842, “EUbOPEN Chemogenomics Library wave 1” (2021)
